Assay results pooled from the literature.
Target: Platelet-derived growth factor receptor beta (PDGFRB, Homo sapiens, UniProt P09619)

N#CCCc1ccc2c(c1)-c1[nH]c3ccc([N+](=O)[O-])cc3c1CC(=O)N2  remaining signal (cell-free assay; 0.5 µM): 83.9%
O=C(Nc1cccnn1)N1CCC(=Cc2cccc(Oc3ccc(C(F)(F)F)cn3)c2)CC1  remaining binding (cell-free assay, competition with immobilised ligand; 1 µM): 97%
O=C(CSc1nc2nccnc2c(=O)n1CCc1ccccc1)Nc1nccs1  inhibition (enzyme activity, inhibitor; 10 µM): 2%
Cc1ccc(NC(=O)c2ccc(C)c(C(F)(F)F)c2)cc1C#Cc1nn(C2CCC(O)CC2)c2ncnc(N)c12 (centres unmarked)  remaining signal (cell-free assay; 10 µM): 87%
O=C(NCCCC1CCCCC1)c1ccc(CNC(=O)c2cnn(-c3ccccc3)c2C(F)(F)F)cc1  remaining binding (cell-free assay, competition with immobilised ligand; 0.1 µM): 100%
COc1cc2nccc(Oc3ccc(NC(=O)c4c5n(n(-c6ccc(F)cc6)c4=O)CCCC5)cc3)c2cc1OC  inhibition (enzyme activity, inhibitor; 0.1 µM): 6%
CNC(=O)c1cc(Oc2ccc(NC(=O)Nc3ccc(Cl)c(C(F)(F)F)c3)cc2)ccn1  remaining signal (cell-free assay; 0.5 µM): 12%
CCCOc1ccc([C@@H]2[C@@H](C(=O)O)[C@H](c3ccc4c(c3)OCO4)CN2CC(=O)Nc2c(CC)cccc2CC)cc1  remaining binding (cell-free assay, competition with immobilised ligand; 1 µM): 100%
O=C1c2ccccc2-c2n[nH]c3cccc1c23  activity vs control (enzyme activity, inhibitor; 0.5 µM): 85.1%
Cc1[nH]c(/C=C2\C(=O)Nc3ccc(F)cc32)c(C)c1C(=O)N[C@H]1CCN(C(=O)N(C)C)C1  remaining activity (enzyme activity, inhibitor; 1 µM): 18%
Cc1sc(C(=O)NC2COC2)cc1-n1cc(NC(=O)Nc2c(F)cccc2Cl)cn1  remaining activity (enzyme activity, inhibitor; 10 µM): 97.9%
Cc1ccc(C(=O)Nc2ccc(CN3CCN(C)CC3)c(C(F)(F)F)c2)cc1C#Cc1cnc2cccnn12  remaining activity (enzyme activity, inhibitor; 23.5 nM): 1.6%
CC(C)c1ccc(NC(=O)c2cccs2)c(-c2nc3ccccc3[nH]c2=O)c1  activity vs control (enzyme activity, inhibitor; 1 µM): 105%
CCN(CC)CCNC(=O)c1c(C)[nH]c(/C=C2\C(=O)Nc3ccc(F)cc32)c1C  remaining signal (cell-free assay; 0.5 µM): 17.6%
Cn1cc(Cl)c2c(Oc3c(F)cc(Nc4cc(Cl)nc(N)n4)cc3F)ccnc21  remaining binding (cell-free assay, competition with immobilised ligand; 0.1 µM): 96%
COc1cc2ncnc(Nc3ccc(Oc4ccccc4)cc3C)c2cc1OC  inhibition (enzyme activity, inhibitor; 1 µM): 2%
O=c1nc(-c2ccccn2)sc2ccccc12  remaining binding (cell-free assay, competition with immobilised ligand; 1 µM): 83%
Oc1cccc(-c2nc(N3CCOCC3)c3oc4ncccc4c3n2)c1  remaining signal (cell-free assay; 0.5 µM): 99.2%
Cc1cnc(NC2CCOCC2)nc1-n1cnc(C(=O)NC(CN)c2cc(F)cc(Cl)c2)c1 (centres unmarked)  remaining activity (enzyme activity, inhibitor, radiometric; 1 µM): 92%
CN(C)c1ncnc(-c2ccc3nc(Nc4cc(CN5CCN(C(=O)CC(F)(F)F)CC5)ccn4)[nH]c3c2)c1Cl  remaining binding (cell-free assay, competition with immobilised ligand; 1 µM): 100%
CC(C)(O)[C@H]1CC[C@H](Nc2ccc3ncc(-c4cccc(C(F)(F)F)c4)n3n2)CC1  remaining activity (enzyme activity, inhibitor; 1 µM): 81%
O=C(Nc1cccnn1)N1CC(C/C=C/c2cncc(Oc3ccc(C(F)(F)F)cn3)n2)C1  remaining binding (cell-free assay, competition with immobilised ligand; 1 µM): 81%
Cc1ccc(C(=O)NCc2ccsc2)cc1C#Cc1cn(C(C)C)c2ncnc(N)c12  activity vs control (enzyme activity, inhibitor; 1 µM): 20%
O=C1NC(=O)c2cc(Nc3ccc(F)cc3)c(Nc3ccc(F)cc3)cc21  remaining signal (cell-free assay; 0.5 µM): 93.9%
CC/C(=N\NC(=O)NCc1cccc(O)c1)c1ccc(O)c(C)c1O  inhibition (enzyme activity, inhibitor; 0.1 µM): 4.5%
Oc1ccc(-c2nc(-c3ccncc3)c(-c3ccc(F)cc3)[nH]2)cc1  remaining signal (cell-free assay; 0.5 µM): 104%
Fc1cccc(-n2cnc3c(NCc4nc5c(F)c(F)ccc5[nH]4)nc(N4CCOCC4)nc32)c1  binding vs control (binding, competition with immobilised ligand; 10 µM): 91%
Cn1nc(C(F)(F)F)cc1-c1cnc(N2CCc3cc(S(=O)(=O)Nc4c(F)cc(Cl)cc4F)cc(N4CCCC4=O)c32)nc1  remaining binding (cell-free assay, competition with immobilised ligand; 1 µM): 90%
Cc1ccc(Nc2nccc(N(C)c3ccc4c(C)n(C)nc4c3)n2)cc1S(N)(=O)=O  inhibition (enzyme activity, inhibitor; 0.3 µM): 64%
